From ChEMBL document CHEMBL1128300, “Synthesis and in vivo evaluation of prodrugs of 9-[2-(phosphonomethoxy)ethoxy]adenine” (J Med Chem, 1995)

Legend:
[1] = test system: Mus musculus; experiment: Concentration of the 9-[2-(Phosphonomethoxy)ethoxy]adenine in the blood following oral administration in mice; format: ADME, organism-based; parameters: unit not given here; settings: in vivo
Method in brief: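 Single 0.2 mmol/kg oral gavage dose to female BALB/c mice fasted 16 h, vehicle 1% carboxymethyl cellulose plus 1% Tween 80 in water. At each time point blood from three mice pooled, deproteinized with ice-cold ethanol at -20 °C, and parent phosphonate quantified by C18 HPLC with a gradient from pH 2.6 phosphate ion-pair buffer to 80% methanol.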

[2] = test system: Mus musculus; experiment: % bioavailability in mice after oral administration of prodrug; format: ADME, organism-based; settings: in vivo
Method in brief: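 Female BALB/c mice, fasted 16 h, single oral gavage 0.2 mmol/kg in 1% carboxymethyl cellulose plus 1% Tween 80 in water. Blood from three mice per time point pooled, ethanol-deproteinized, analysed by reversed-phase C18 HPLC (ion-pair phosphate buffer pH 2.6 / methanol gradient). Bioavailability as oral AUC of released parent phosphonate expressed as percent of intravenous AUC of its sodium salt.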

[3] = test system: Feline immunodeficiency virus; experiment: Inhibitory activity against Feline immunodeficiency virus.; format: functional, organism-based
[4] = test system: Simian immunodeficiency virus; experiment: Inhibitory activity against Simian immunodeficiency virus.; format: functional, organism-based
[5] = test system: Human immunodeficiency virus 2; experiment: Inhibitory activity against HIV-2, in peripheral blood lymphocytes
[6] = test system: Human immunodeficiency virus 1; experiment: Inhibitory activity against HIV-1, in peripheral blood lymphocytes

| Structure (SMILES) | AUC [1] | F% [2] [%] | also measured |
| --- | --- | --- | --- |
| CC(=O)Oc1ccccc1OP(=O)(COCCOn1cnc2c(N)ncnc21)Oc1ccccc1OC(C)=O | 5 | 10 | – |
| COc1ccc(OP(=O)(COCCOn2cnc3c(N)ncnc32)Oc2ccc(OC)cc2)cc1 | 5 | 10 | – |
| Nc1ncnc2c1ncn2OCCOCP(=O)(Oc1ccc(Br)cc1)Oc1ccc(Br)cc1 | 3 | 6 | – |
| Nc1ncnc2c1ncn2OCCOCP(=O)(Oc1ccccc1)Oc1ccccc1 | 13 | 26 | – |
| Cc1ccccc1OP(=O)(COCCOn1cnc2c(N)ncnc21)Oc1ccccc1C | 11 | 22 | – |
| CC(=O)OCc1ccc(OP(=O)(COCCOn2cnc3c(N)ncnc32)Oc2ccc(COC(C)=O)cc2)cc1 | 0 | 0 | – |
| Nc1ncnc2c1ncn2OCCOCP(=O)(O)O | – | – | IC50 [3]: 1700 nM; IC50 [4]: 3000 nM; IC50 [5]: 300 nM; IC50 [6]: 200 nM |
| CC(C)(C)OC(=O)c1ccc(OP(=O)(COCCOn2cnc3c(N)ncnc32)Oc2ccc(C(=O)OC(C)(C)C)cc2)cc1 | 0 | 0 | – |
| CC(C)C(=O)Oc1ccc(COP(=O)(COCCOn2cnc3c(N)ncnc32)OCc2ccc(OC(=O)C(C)C)cc2)cc1 | 0.5 | 1 | – |
| CC(C)OP(=O)(COCCOn1cnc2c(N)ncnc21)OCC(=O)OC(C)(C)C (stereo unspecified) | 0 | 0 | – |
| CCOP(=O)(COCCOn1cnc2c(N)ncnc21)OCC | 4 | 8 | – |
| CC(=O)Oc1ccc(OP(=O)(COCCOn2cnc3c(N)ncnc32)Oc2ccc(OC(C)=O)cc2)cc1 | 4 | 8 | – |
| Cl.Nc1ncnc2c1ncn2OCCOCP(=O)(Oc1ccccc1)Oc1ccccc1 | 25 | 50 | – |

Now from value to compound, other results behind:

| AUC [1] | F% [2] [%] | Structure (SMILES) | also measured |
| --- | --- | --- | --- |
| 4 | 8 | Nc1ncnc2c1ncn2OCCOCP(=O)(OCCBr)OCCBr | – |
| 3 | 6 | Nc1ncnc2c1ncn2OCCOCP(=O)(OCC(Cl)Cl)OCC(Cl)Cl | – |
| 0 | 0 | CCOCCOP(=O)(COCCOn1cnc2c(N)ncnc21)OCCOCC | – |
| 0 | 0 | COP(=O)(COCCOn1cnc2c(N)ncnc21)OC | – |
| 1 | 2 | Nc1ncnc2c1ncn2OCCOCP(=O)(OCc1ccc(Br)cc1)OCc1ccc(Br)cc1 | – |
| 4 | 8 | CC(=O)Oc1ccc(COP(=O)(COCCOn2cnc3c(N)ncnc32)OCc2ccc(OC(C)=O)cc2)cc1 | – |
| 15 | 30 | CC(C)(C)C(=O)OCOP(=O)(COCCOn1cnc2c(N)ncnc21)OCOC(=O)C(C)(C)C | – |
| 0 | 0 | CC(C)(CCl)C(=O)OCOP(=O)(COCCOn1cnc2c(N)ncnc21)OCOC(=O)C(C)(C)CCl | – |
| 2 | 4 | Nc1ncnc2c1ncn2OCCOCP(=O)(OCc1ccccc1)OCc1ccccc1 | – |
| 0 | 0 | CCCCOP(=O)(COCCOn1cnc2c(N)ncnc21)OCCCC | – |
| 12 | 24 | CC(OC(=O)C(C)C)OP(=O)(COCCOn1cnc2c(N)ncnc21)OC(C)OC(=O)C(C)C (stereo unspecified) | – |
| 37 | 74 | CC(OC(=O)C(C)(C)C)OP(=O)(COCCOn1cnc2c(N)ncnc21)OC(C)OC(=O)C(C)(C)C (stereo unspecified) | – |
| 5 | 10 | CC(C)OP(=O)(COCCOn1cnc2c(N)ncnc21)OC(C)C | – |
| 4 | 8 | Nc1ncnc2c1ncn2OCCOCP(=O)(OCc1ccc(Cl)cc1)OCc1ccc(Cl)cc1 | – |
